Usually IC50 stands for the concentration that inhibits the measured activity by half.

Structures are written as SMILES.

Holding throughout (format): functional
One assay has as its system HCC1806. As to the kind of experiment: Cytotoxicity against human HCC1806 cells assessed as reduction in cell viability incubated for 3 days by cell-titer-Glo reagent based assay. The settings on record: HCC1806, 72 h. In a few lines: (§1)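 Viability by CellTiter-Glo (ATP read-out). Cells plated at 3 × 10³/well in 384-well format overnight, then exposed to compound over a range (0.125–20 µM for initial series) for 3 d in RPMI 1640 with 10% FBS at 37°C, 5% CO₂. IC₅₀ fitted from dose–response curve.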

A further assay deals with HCC1143. As to the kind of experiment: Cytotoxicity against human HCC1143 cells assessed as reduction in cell viability incubated for 3 days by cell-titer-Glo reagent based assay. As to conditions: HCC1143, 72 h. In a few lines:
as §1

The next assay deals with HCC38. As to the kind of experiment: Cytotoxicity against human HCC38 cells assessed as reduction in cell viability incubated for 3 days by cell-titer-Glo reagent based assay. The settings on record: HCC38, 72 h. In a few lines: as §1

As for `O=C(Nc1cc(Cl)ccc1Cl)c1ccc([N+](=O)[O-])o1`, the IC50 with HCC1806 stood at 8.6 µM. On to `Cc1cccc(NC(=O)c2ccc([N+](=O)[O-])o2)c1C`, for which the IC50 in the assay on HCC1806 is 9.7 µM. On to `CCC1CCN(c2ccc(NC(=O)c3ccco3)cc2Cl)CC1`, for which the IC50 in the assay with HCC1806 was above 40 µM. On to `O=C(Nc1ccc(N2CCCCC2)c(Cl)c1)c1ccc([N+](=O)[O-])o1`, for which the IC50 in the assay on HCC1806 came to 3.5 µM; in the assay on HCC1143, 4.5 µM; with HCC38, 3800 nM. In the case of `O=C(Nc1ccc(N2CCN(Cc3ccccc3F)CC2)cc1)c1ccc([N+](=O)[O-])o1`, the concentration for half-maximal inhibition (IC50) in the assay with HCC1806 was 3 µM; with HCC1143, 3.8 µM; with HCC38 it was 1900 nM. Turning to `CCc1ccc(NC(=O)c2ccc([N+](=O)[O-])o2)cc1`, the IC50 in the assay with HCC1806 stood at 5 µM. Consider `O=C(Nc1ccc(N2CCOCC2)c(Br)c1)c1ccco1`, for which the IC50 with HCC1806 is above 40 µM. With `Cc1ccc(NC(=O)c2ccc([N+](=O)[O-])o2)cc1`, in the assay with HCC1806, the IC50 came out at 6.7 µM. For the compound `Cc1cc(NC(=O)c2ccc([N+](=O)[O-])o2)c(C)cc1I`, the IC50 with HCC1806 turned out to be 3 µM. As to `O=C(Nc1ccc(Cl)cc1)c1ccc([N+](=O)[O-])o1`, the IC50 in the assay with HCC1806 amounted to 5.1 µM. Take `O=C(Nc1cc(C(F)(F)F)ccc1Cl)c1ccc([N+](=O)[O-])o1`: in the assay with HCC1806, the IC50 was found to be 5.1 µM.

Values taken from ChEMBL document CHEMBL3593159, “Identification of 5-nitrofuran-2-amide derivatives that induce apoptosis in triple negative breast cancer cells by activating C/EBP-homologous protein expression” (Bioorg Med Chem, 2015).
